# Legend:
# [1] = Partition coefficient, log P of the compound; format: physicochemical; settings: octanol/water
# [2] = test system: Plasmodium berghei; assay: Antiplasmodial activity as survival in Plasmodium berghei ANKA infected BALB/c mice (Mus musculus) at 30 mg/kg peroral dose; format: functional; settings: route oral
# [3] = test system: Plasmodium berghei; assay: Antiplasmodial activity as survival in Plasmodium berghei ANKA infected BALB/c mice (Mus musculus) after single 13 mg/kg peroral dose; format: functional; settings: route oral
# [4] = test system: MEF; assay: Cytotoxicity against mouse wild type MEF cells after 72 hrs by SRB assay; format: cell-based
# Procedure, shortened: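 Non-cancerous immortalized fibroblasts grown in DMEM with 10% FBS and 1% pen/strep at 37 °C, 5% CO2, allowed ≥5 h to attach. Dosed over a concentration range for 72 hr. Biomass by SRB: TCA fixation overnight at 4 °C, 0.057% SRB stain for 30 min, Tris solubilisation, A510. IC50 by logistic curve fitting, at least three experiments ± SEM.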
# [5] = test system: Plasmodium berghei; assay: Antiplasmodial activity as reduced parasitaemia in Plasmodium berghei ANKA infected BALB/c mice (Mus musculus) at 30 mg/kg peroral dose; format: functional; parameters: scale not given: the % may be the effect or the level left; settings: route oral
# [6] = test system: U-937; assay: Cytotoxicity against human U937 cells after 72 hrs by MTS assay; format: functional, cell-based; settings: U-937, 72 h
# Procedure, shortened: (§1)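 Exposed to a range of compound concentrations for 72 hr. Viability by MTS/PMS, absorbance at 490 nm. IC50 from logistic dose-response fits, mean of at least three experiments ± SEM.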
# [7] = test system: HL-60; assay: Cytotoxicity against human HL60 cells after 72 hrs by MTS assay; format: functional, cell-based; settings: HL-60, 72 h; procedure, shortened: as §1
# [8] = test system: SK-MEL-5; assay: Cytotoxicity against human SK-MEL-5 cells after 72 hrs by SRB assay; format: functional, cell-based; settings: SK-MEL-5, 72 h
# Procedure, shortened: (§2)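 Then 72 hr with a range of compound concentrations. Fixed overnight at 4 °C in 10% TCA, stained 30 min with 0.057% w/v sulforhodamine B in 1% acetic acid, dye solubilised in 10 mM Tris base, read at 510 nm.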
# [9] = test system: UACC-62; assay: Cytotoxicity against human UACC62 cells after 72 hrs by SRB assay; format: functional, cell-based; settings: UACC-62, 72 h; procedure, shortened: as §2
# [10] = test system: HeLa; assay: Cytotoxicity against human HeLa cells after 72 hrs by SRB assay; format: functional, cell-based; procedure, shortened: as §2
# [11] = Cytotoxicity against human Hs888Lu cells after 72 hrs by SRB assay; format: cell-based
# Procedure, shortened: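 Non-cancerous immortalized fibroblasts grown in DMEM with 10% FBS and 1% pen/strep at 37 °C, 5% CO2, allowed ≥5 h to attach. Dosed over a concentration range for 72 hr. IC50 by logistic curve fitting, at least three experiments ± SEM.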
# [12] = test system: Mus musculus; assay: Toxicity in Plasmodium berghei ANKA infected perorally dosed BALB/c mice (Mus musculus) assessed as induction of behavioral changes administered as single dose; format: organism-based; settings: in vivo, po
# Procedure, shortened: (§3)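 Male 5-week-old mice of about 22 g, infected i.p. on day 0 with 2 × 10^7 P. berghei ANKA-parasitized erythrocytes. At 24 h they received one oral dose in 7:3 Tween 80:ethanol diluted with water, 5 mice per group. Animals were watched to day 30 for overt toxicity and behavioral change.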
# [13] = test system: Mus musculus; assay: Toxicity in Plasmodium berghei ANKA infected BALB/c mice (Mus musculus) assessed as induction of adverse effects at 144 mg/kg, perorally administered as single dose; format: organism-based; parameters: dose 144 mg/kg, route oral; settings: in vivo, po; procedure, shortened: as §3
smiles,measurement,setting,value
CCOP(=O)(OCC)OCc1ccc(S(=O)(=O)CC(C[C@H]2O[C@@H]3C[C@]4(C)CC[C@H]5[C@H](C)CC[C@@H]([C@H]2C)[C@@]35OO4)C[C@H]2O[C@@H]3C[C@]4(C)CC[C@H]5[C@H](C)CC[C@@H]([C@H]2C)[C@@]35OO4)cc1,logP,[1]; read-out: logP,8.8
C[C@H]1[C@H](OC(=O)CCC(=O)[O-])O[C@@H]2O[C@@]3(C)CC[C@H]4[C@H](C)CC[C@@H]1[C@@]24OO3.[Na+] [SODIUM ARESUNATE],Survival,[2],7.6 days
CCN(CC)C(=O)OCc1ccc(S(=O)(=O)CC(C[C@H]2O[C@@H]3C[C@]4(C)CC[C@H]5[C@H](C)CC[C@@H]([C@H]2C)[C@@]35OO4)C[C@H]2O[C@@H]3C[C@]4(C)CC[C@H]5[C@H](C)CC[C@@H]([C@H]2C)[C@@]35OO4)cc1,logP,[1]; read-out: logP,8.3
Cl.OC(c1cc(C(F)(F)F)nc2c(C(F)(F)F)cccc12)C1CCCCN1 (configuration not stated) [MEFLOQUINE HYDROCHLORIDE],Survival,[3],11 days
COc1cccc2c1C(=O)c1c(O)c3c(c(O)c1C2=O)C[C@@](O)(C(=O)CO)C[C@@H]3O[C@H]1C[C@H](N)[C@H](O)[C@H](C)O1 [DOXORUBICIN],IC50,[4],3400 nM
C[C@H]1[C@@H](CC(C[C@H]2O[C@@H]3C[C@]4(C)CC[C@H]5[C@H](C)CC[C@@H]([C@H]2C)[C@@]35OO4)CS(=O)(=O)Cc2ccc(F)cc2)O[C@@H]2C[C@]3(C)CC[C@H]4[C@H](C)CC[C@@H]1[C@@]24OO3,logP,[1]; read-out: logP,7.8
C[C@H]1[C@@H](CC(C[C@H]2O[C@@H]3C[C@]4(C)CC[C@H]5[C@H](C)CC[C@@H]([C@H]2C)[C@@]35OO4)CS(=O)(=O)CCCCCCO)O[C@@H]2C[C@]3(C)CC[C@H]4[C@H](C)CC[C@@H]1[C@@]24OO3,logP,[1],9.5
CC(C)(N)CNC(=O)C[C@H]1CC[C@]2(CC1)OO[C@]1(O2)C2CC3CC(C2)CC1C3 [OZ277],Survival,[2],10.7 days
same,Activity,[5],99.95%
C[C@H]1[C@@H](CC(C[C@H]2O[C@@H]3C[C@]4(C)CC[C@H]5[C@H](C)CC[C@@H]([C@H]2C)[C@@]35OO4)CS(=O)(=O)c2ccc(CO)cc2)O[C@@H]2C[C@]3(C)CC[C@H]4[C@H](C)CC[C@@H]1[C@@]24OO3,IC50,[6],280 nM
same,IC50,[7],130 nM
same,IC50,[8],140 nM
same,IC50,[9],30 nM
same,IC50,[10],1100 nM
same,IC50,[4],> 50000 nM
same,IC50,[11],> 50000 nM
same,logP,[1]; read-out: logP,7
C[C@H]1[C@@H](CC(C[C@H]2O[C@@H]3C[C@]4(C)CC[C@H]5[C@H](C)CC[C@@H]([C@H]2C)[C@@]35OO4)CS(=O)(=O)c2ccc(COC(=O)N(C)C)cc2)O[C@@H]2C[C@]3(C)CC[C@H]4[C@H](C)CC[C@@H]1[C@@]24OO3,Activity,[12],Non-toxic
same,IC50,[6],280 nM
same,IC50,[7],60 nM
same,IC50,[8],60 nM
same,IC50,[9],40 nM
same,IC50,[10],110 nM
same,IC50,[4],> 50000 nM
same,IC50,[11],> 50000 nM
same,logP,[1]; read-out: logP,7.6
same,Activity,[13],Non-toxic
